The whole screen tested about 2,400 compounds, of which about 940 (39%) were called active.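 Rule for the calls: active = inhibition above the plate's mean compound inhibition plus 3 SD, computed per plate (cut at about 22% in these data); inactive = the rest.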 Not all results are given here.

The values that follow come from PubChem BioAssay AID651952 (The Scripps Research Institute Molecular Screening Center, 2012).

This assay in a line: reduced calcium signal in Ga16 cells – fluorescence, CHO-Ga16 cells, counter-screen for TAAR1 agonist project (AID 651952).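 Note: 0% = EC80 ATP with DMSO and 100% = DMSO wells without ATP.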 The conditions noted are these: CHO-Ga16 ATP-induced calcium, Fluo-8 fluorescence; at 3 µM; hits give high values. The method in brief: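 replicates = triplicate wells per compound | material = CHO-Gα16 parent cell line without hTAAR1 | incubation = 17–24 h seeding, dye 75 min 37 °C, 30 min RT | measure = percent inhibition from peak-to-pre-ATP-basal fluorescence ratio, scaled between controls | signal = Fluo-8 fluorescence, Ex 470–495 nm, Em 515–575 nm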
In general terms: A counterscreen serves to expose hits that act by an unwanted route or on another target.
The term inhibition denotes the share of the control response that was lost under treatment. Consider `O=C1NC(=O)N(Cc2ccco2)C(=O)/C1=C\c1ccc(-c2ccc(F)cc2)o1`, for which the inhibition was 44% (active).
With `COc1ccc(Br)cc1CNCCc1cccc(Cl)c1` the figure was 14.7% (inactive).
For `Clc1ccc2nc3c(c(-c4ccccc4)c2c1)CNCC3`, the inhibition is 0.28% (inactive).
As to `CCCCC(=O)N/N=C/c1c(O)n(CC)c(=S)n(CC)c1=O`, the inhibition was 64.5% (active).
On to `CC(Cc1ccccc1)NC=O` (centres undefined), for which the inhibition was 11.2% (inactive).
With `c1ccc(CCNC2CCCCCC2)cc1` the figure was 2.61% (inactive); with `Cc1cccc(N2C(=O)NC(=O)/C(=C\c3cnn(-c4ccccc4)c3)C2=O)c1`, 40.6% (active); with `NCC(O)c1ccc(O)cc1` (centres undefined), 3.87% (inactive).
As for `CCC(=NCCc1ccccc1)c1c(O)n(C2CCCCC2)c(=O)[nH]c1=O`, the figure is 21.1% (inactive).
